# Measured values taken from ChEMBL document CHEMBL1125932 (1991).
# How the values were obtained:
# Type in all cases: functional
# ESM [1] = test: Concentration required to cause 50% reduction in cellular DNA synthesis in ESM cells; settings: Homo sapiens; read-out: MIC
# Summary of the method: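 In ESM cells, cellular DNA synthesis was monitored by incorporation of [methyl-3H]dThd. The value is the concentration causing a 50% reduction in incorporation.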
# ESM [2] = test: Concentration required to cause a microscopically detectable alteration of normal cell morphology in ESM cells; settings: Homo sapiens
# Summary of the method: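 ESM cells were examined under the microscope. The value is the minimum concentration causing a microscopically detectable change in normal cell morphology.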
# ESM [3] = test: Concentration required to inhibit HSV-1 (F) induced cytopathogenicity in ESM cells by 50%; settings: Homo sapiens; read-out: MIC
# Summary of the method: (§1)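 Embryonic skin-muscle (ESM) cell cultures were infected with 100 CCID50 of virus (1 CCID50 being the infective dose for 50% of cultures).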
# ESM [4] = test: Concentration required to inhibit HSV-1 (KOS) induced cytopathogenicity in ESM cells by 50%; settings: Homo sapiens; read-out: MIC; summary of the method: as §1
# ESM [5] = test: Concentration required to inhibit HSV-1 (McIntyre) induced cytopathogenicity in ESM cells by 50%; settings: Homo sapiens; read-out: MIC; summary of the method: as §1
# ESM [6] = test: Concentration required to inhibit HSV-2(196) induced cytopathogenicity in ESM cells by 50%; settings: Homo sapiens; read-out: MIC; summary of the method: as §1
# ESM [7] = test: Concentration required to inhibit HSV-2(G) induced cytopathogenicity in ESM cells by 50%; settings: Homo sapiens; read-out: MIC; summary of the method: as §1
# ESM [8] = test: Concentration required to inhibit HSV-2(lyons) induced cytopathogenicity in ESM cells by 50%; settings: Homo sapiens; read-out: MIC; summary of the method: as §1
# ESM [9] = test: Concentration required to inhibit TK-HSV-1 (B2006) induced cytopathogenicity in ESM cells by 50%; settings: Homo sapiens; summary of the method: as §1
# ESM [10] = test: Concentration required to inhibit TK-HSV-1 ([…]) induced cytopathogenicity in ESM cells by 50%; settings: Homo sapiens; summary of the method: as §1
# ESM [11] = test: Concentration required to inhibit VV induced cytopathogenicity in ESM cells by 50%.; settings: Homo sapiens; summary of the method: as §1
# HEL [12] = test: Concentration required to inhibit CMV (AD-169) induced cytopathogenicity in HEL cells by 50%; settings: Homo sapiens; read-out: MIC
# HEL [13] = test: Concentration required to inhibit CMV (Davis) induced cytopathogenicity in HEL cells by 50%; settings: Homo sapiens
# HEL [14] = test: Concentration required to inhibit TK-VZV (07-1) induced cytopathogenicity in HEL cells by 50%; settings: Homo sapiens; read-out: MIC
# HEL [15] = test: Concentration required to inhibit TK-VZV (YSR) induced cytopathogenicity in HEL cells by 50%; settings: Homo sapiens
# HEL [16] = test: Concentration required to inhibit VZV (YS) induced cytopathogenicity in HEL cells by 50%; settings: Homo sapiens; read-out: MIC
# HEL [17] = test: Concentration required to inhibit VZV (oka) induced cytopathogenicity in HEL cells by 50%; settings: Homo sapiens; read-out: MIC
# HEL [18] = test: Concentration required to cause 50% reduction in HEL cell growth.; settings: Homo sapiens; read-out: MIC
# ESM [19] = test: Concentration required to inhibit VV induced cytopathogenicity in ESM cells by 50%; settings: Homo sapiens; summary of the method: as §1
# HEL [20] = test: Concentration required to cause 50% reduction in HEL cell growth; settings: Homo sapiens
Compound,IC50 (DNA synthesis inhibition) (ESM [1]) [µg/mL],MIC (ESM [2]) [µg/mL],EC50 (ESM [3]) [µg/mL],50% inhibitory concentration against virus-induced cytopathogenicity (EC50) (ESM [4]) [µg/mL],EC50 for inhibiting virus-induced cytopathogenicity (ESM [5]) [µg/mL],EC50 (ESM [6]) [µg/mL],EC50 (ESM [7]) [µg/mL],EC50 (50% inhibition of virus cytopathogenicity) (ESM [8]) [µg/mL],MIC (ESM [9]) [µg/mL],MIC (ESM [10]) [µg/mL],MIC (ESM [11]) [µg/mL],EC50 (HEL [12]) [µg/mL],MIC (HEL [13]) [µg/mL],EC50 (HEL [14]) [µg/mL],MIC (HEL [15]) [µg/mL],EC50 (HEL [16]) [µg/mL],EC50 (HEL [17]) [µg/mL],50% cell growth inhibitory concentration (CC50) (HEL [18]) [µg/mL],MIC (ESM [19]) [µg/mL],MIC (HEL [20]) [µg/mL]
Cc1cn2c(O)c3ncn(COCCO)c3nc2n1,> 200,> 400,0.7,0.7,1,0.7,2,0.4,> 400,> 400,> 400,200,> 400,400,> 400,25,20,> 200,,
OCC(CO)OCn1cnc2c(O)n3ccnc3nc21,> 200,> 400,0.7,0.7,0.7,2,2,0.7,> 400,150,> 400,150,200,400,300,> 400,400,> 200,,
OCCOCn1cnc2c(O)n3ccnc3nc21,> 200,> 400,4,20,20,70,20,10,> 400,> 400,> 400,> 400,> 400,> 400,> 400,> 400,> 400,> 200,,
CCOC(Cn1c(N)nc2c(ncn2COC(CO)CO)c1=O)OCC,> 100,> 400,20,70,20,70,70,20,> 400,> 400,> 400,> 400,> 400,> 400,> 400,> 400,> 400,> 200,,
OC[C@H]1OC(n2cnc3c(O)n4ccnc4nc32)[C@H](O)[C@@H]1O (some centres not stated),150,> 400,> 400,> 400,> 400,> 400,> 400,> 400,> 400,> 400,,400,400,> 400,> 400,> 400,> 400,,> 400,> 200
CCOC(Cn1c(N)nc2c(ncn2C2O[C@H](CO)[C@@H](O)[C@H]2O)c1=O)OCC (some centres not stated),> 200,> 400,100,> 400,100,> 400,> 400,100,> 400,> 400,> 400,> 400,> 400,> 200,> 200,> 200,> 200,> 200,,
Cc1cn2c(O)c3ncn(C4O[C@H](CO)[C@@H](O)[C@H]4O)c3nc2n1 (some centres not stated),150,> 400,> 400,> 400,> 400,> 400,> 400,> 400,> 400,> 400,,> 200,> 200,> 200,> 200,> 200,> 200,,> 400,> 200
CCOC(Cn1c(N)nc2c(ncn2COCCO)c1=O)OCC,> 200,> 400,70,> 400,> 400,20,> 400,20,> 400,> 400,> 400,> 400,> 400,> 400,> 400,> 400,> 400,> 200,,
Cc1cn2c(O)c3ncn(COC(CO)CO)c3nc2n1,> 200,> 400,0.07,0.07,0.07,0.07,0.07,0.07,200,20,> 400,4,5,15,50,10,4,> 200,,
Nc1nc2c(ncn2COCCO)c(=O)[nH]1 [ACYCLOVIR],,400,,,,,,,100,40,> 200,,15,,,,,,,
Nc1nc2c(ncn2COC(CO)CO)c(=O)[nH]1 [GANCICLOVIR],,> 400,,,,,,,7,1,20,,1,,,,,,,
